Screens as filed in PubChem.
TAAR1 antagonist: human TAAR1 antagonism; Q96RJ0; CHO RD-HGA16 TAAR1, Fluo-8 calcium fluorescence, antagonist; inhibition, % at 3 µM; 360,000 compounds, 1.5% hits; AID 624466;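 active = inhibition above a per-plate cutoff, the mean inhibition of test compounds on that plate plus 3 SD, cut at about 49% in these data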;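 also: 0% = DMSO plus EC80 beta-PEA response and 100% = DMSO alone without agonist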
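test system = CHO RD-HGA16 cells bearing hTAAR1 | replication = singlicate | controls = DMSO-only wells and EC80 β-PEA-stimulated wells | reagent = EC80 β-phenethylamine stimulus | read-out basis = percent inhibition of PEA-evoked calcium signal, max/basal emission ratio | schedule = seeding 17-24 h prior, 75-min 37 °C, 30-min RT dye loading | signal = kinetic Fluo-8 calcium fluorescence measurement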
DAGLB inh: diacylglycerol lipase beta (human) inhibition | inhibition, % at 5.17 µM | 340,000 compounds, 0.059% hits | HEK293T DAGLB membrane lysate, EnzChek fluorogenic substrate | Q8NCG7 | AID 504411; in the data active = inhibition above about 34%;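 also: 0% = enzyme with vehicle and 100% = wells lacking enzyme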
Target sequence (Q8NCG7 whole entry, looked up): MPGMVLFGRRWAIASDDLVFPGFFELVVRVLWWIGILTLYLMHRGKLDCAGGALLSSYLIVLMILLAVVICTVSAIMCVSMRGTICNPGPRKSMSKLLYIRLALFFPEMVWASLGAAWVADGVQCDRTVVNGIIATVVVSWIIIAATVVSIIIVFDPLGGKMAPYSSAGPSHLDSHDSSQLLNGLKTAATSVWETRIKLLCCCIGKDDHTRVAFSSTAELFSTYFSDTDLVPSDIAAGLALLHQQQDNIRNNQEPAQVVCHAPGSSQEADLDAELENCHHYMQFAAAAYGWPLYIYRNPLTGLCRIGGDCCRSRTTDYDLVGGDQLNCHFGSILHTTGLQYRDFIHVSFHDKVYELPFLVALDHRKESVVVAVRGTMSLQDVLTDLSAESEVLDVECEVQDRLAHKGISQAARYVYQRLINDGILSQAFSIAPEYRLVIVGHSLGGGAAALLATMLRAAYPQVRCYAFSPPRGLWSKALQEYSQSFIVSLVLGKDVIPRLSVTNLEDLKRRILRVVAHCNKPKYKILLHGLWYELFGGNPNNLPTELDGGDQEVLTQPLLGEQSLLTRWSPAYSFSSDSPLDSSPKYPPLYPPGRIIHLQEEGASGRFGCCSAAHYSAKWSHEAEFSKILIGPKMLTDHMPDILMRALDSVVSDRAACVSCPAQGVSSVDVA
GPR7 antag: human neuropeptides B/W receptor 1 antagonism; GPR7-expressing cells, fluorescence antagonist assay; inhibition, % at 4.4 µM; 290,000 compounds, 1.1% hits; AID 1861; in the data active = inhibition above about 16%, passing the limit was not always enough;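 also: cells stimulated with the agonist NPW; 0% = agonist with vehicle and 100% = vehicle without agonist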
MPTP inh: inhibitors of mitochondrial permeability transition pore | isolated mouse mitochondria, Ca2+ swelling absorbance, 30 min | inhibition, % at 10 µM | 360,000 compounds, 1.4% hits;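 active = inhibition of 50% or more, scaled per plate between neutral and stimulator controls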;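 also: 0% = DMSO wells given calcium and 100% = 1 mM EGTA wells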
TAAR1 agonist: human TAAR1 agonism; Q96RJ0; CHO RD-HGA16 TAAR1, Fluo-8 calcium fluorescence; vehicle wells 0%, saturating PEA agonist 100%; activation, % at 3 µM; 360,000 compounds, 0.99% hits; AID 624467;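 active = activation above the mean activation of all test compounds in the run plus 3 SD, cut at about 38% in these data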
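System: CHO-derived RD-HGA16 cells with stable Gα16 and human TAAR1. Times: 17-24 h plating, Fluo-8 75 min 37 °C, 30 min RT. Measured by: calcium-sensitive Fluo-8 signal, excitation 470-495, emission 515-575 nm. Read-out basis: % activation relative to PEA EC100 response. Control set: DMSO and PEA EC100. Repeats: no replicates (n 1).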
MPTP counter: Rhodamine 123 counter-screen of mitochondrial pore hits | shares compounds with MPTP inh | inhibition, % at 10 µM | isolated mitochondria, membrane potential, Rhodamine 123 fluorescence | 5,000 compounds, 78% hits; in the data active = inhibition above about 22%;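 also: 0% = DMSO vehicle and 100% = positive control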
MPTP swell DR: MPTP inhibition, dose response swelling confirmation; 780 compounds, 58% hits; shares compounds with MPTP inh; IC50, µM; isolated mitochondria swelling, absorbance; in the data active = IC50 below about 20 µM
MPTP counter DR: counter-screen for mitochondrial permeability transition pore inhibitors, dose response. shares compounds with MPTP inh. isolated mitochondria counterscreen, fluorescence read-out. IC50, µM. 780 compounds, 49% hits. AID 651564; in the data active = IC50 below about 80 µM
* marks the source's active call; other numbers are inactive results; nt = no result given. In the library only some 4% were active in any assay of this set; here they are far more common.

SMILES | TAAR1 antagonist | DAGLB inh | GPR7 antag | MPTP inh | TAAR1 agonist | MPTP counter | others
CCCc1nc(SCC(=O)N2CCC(Cc3ccccc3)CC2)c2c(=O)n(C)c(=O)n(C)c2n1 | 27 | 1 | -6 | 52* | 5 | -7
CCCCNC(=S)Nc1ccc(C(F)(F)F)cc1 | 3 | -6 | 1 | 102* | 3 | 82*
CCc1nc2c(OCC(=O)N3CCOCC3)cccn2c1N(C)C(=O)COc1ccccc1 | -16 | nt | nt | 0 | 1 | nt
CCN(CC(=O)Nc1ccc(OC)cc1)C(=O)c1cccc(S(=O)(=O)N2CCN(c3ccccc3)CC2)c1 | 2 | -3 | nt | 2 | 5 | nt
O=C(Nc1nc(-c2cc(F)ccc2F)cs1)C1=NN(c2ccccc2)C(=O)CC1 | 46 | -9 | 2 | 1 | 4 | nt
CN1CCN(c2cc(-c3ccc4ccccc4c3)nc3ccnn23)CC1 | 6 | nt | nt | 1 | 1 | nt
O=C(NNc1nc2c(F)cccc2s1)c1ccc(F)cc1 | 7 | -1 | -5 | 66* | 19 | 90*
COC(=O)c1c(NC(=O)c2ccc(OC(C)C)cc2)sc2c1CC(C)(C)NC2(C)C | -2 | 1 | 6 | 87* | 3 | 2 | MPTP swell DR=>100;MPTP counter DR=56*
O=S(=O)(c1ccc(NC(=S)NCc2ccco2)cc1)N1CCCCC1 | 1 | -1 | -4 | 79* | 13 | 92*
COc1ccc(S(=O)(=O)N2CCCC2CNC(=O)C(=O)Nc2cccc(F)c2)cc1 (stereo unspecified) | -6 | -3 | nt | 0 | 4 | nt
CCOC(=O)c1c(S(=O)(=O)NCC2CCN(CCc3cccs3)CC2)c(C)n(C)c1C | -21 | -2 | -5 | -1 | 8 | nt
CSC1=NSC2=NC(=O)/C(=C\c3cccs3)C(=N)N12 | 2 | 8 | -2 | 6 | 4 | nt
CCN1/C(=C/c2ccc3ccccc3[n+]2CC)C=Cc2ccccc21 | 12 | 25 | 53* | 160* | 3 | 68*
CC(C)C[C@H]1COc2cccc(N3CCSCC3)c2S(=O)(=O)N1 | -2 | nt | nt | 0 | -1 | nt
O=C(Cn1cnc2cc([N+](=O)[O-])ccc2c1=O)NCc1ccc(Cl)cc1 | 9 | 1 | 0 | 0 | 14 | nt
CCCCC1OC(CCc2ccccc2)CC2=C1C(=O)OC(C)(C)O2 (stereo unspecified) | -1 | nt | nt | nt | 3 | nt
CCOc1ccc(N(CC(=O)N/N=C/c2ccccn2)S(=O)(=O)c2ccc(Cl)cc2)cc1 | -2 | 1 | -13 | 1 | 3 | nt
O=C(NCc1ccc2c(c1)OCO2)OCc1ccccc1 | -33 | nt | nt | 0 | -2 | nt
O=C(NCc1cccnc1)c1cc(C2CCCCN2S(=O)(=O)Cc2ccccc2)on1 (stereo unspecified) | -20 | nt | nt | 0 | 2 | nt
CCCCNC(=O)C1C(c2ccc(C(F)(F)F)cc2)=Nc2ccccc2N1C(=O)c1ccc2nc(C)[nH]c2c1 (stereo unspecified) | -3 | nt | nt | -1 | 0 | nt
CNC(=S)N/N=C/c1cc(Br)cc(Br)c1O | 11 | 17 | -8 | 88* | 4 | 60*
O=C(Nc1cccc(Br)c1)Oc1cccc2cccnc12 | 5 | nt | nt | 75* | 9 | 102*
O=c1c2cc(F)ccc2sn1-c1ccc(F)cc1 | nt | -2 | nt | 1 | nt | nt
C=Cc1ccc(Cn2nc(-c3ccc(C)cc3)ccc2=O)cc1 | -10 | -5 | 33 | 69* | 1 | 79*
CCc1nnc(N/N=C/c2cc(Br)c(O)cc2O)n1N | -15 | 0 | -10 | 0 | 7 | nt
SMILES | TAAR1 antagonist | DAGLB inh | GPR7 antag | MPTP inh | TAAR1 agonist | MPTP counter | others
O=C(NC1CC1)c1cc(-c2ccc(Br)cc2)nc2ccccc12 | 30 | -3 | nt | 0 | 9 | nt
Cn1nc([N+](=O)[O-])c(C(C#N)c2ccccn2)c(Cl)c1=O (stereo unspecified) | 1 | -2 | -14 | 2 | 2 | nt
COc1cccc(C(C)(O)c2nc(-c3cccc(C#N)c3)cs2)c1 (stereo unspecified) | 6 | nt | nt | 17 | 1 | nt
CCOCCCNCc1cn(-c2ccc(F)cc2F)nc1-c1ccccc1C | -16 | -6 | -5 | 58* | -1 | -2 | MPTP swell DR=15*;MPTP counter DR=60*
O=C(O)c1ccc(Cl)c(S(=O)(=O)N(Cc2ccccc2)c2ccc(Cl)cc2)c1 | -2 | 9 | -1 | 2 | -1 | nt
CN1CCN(/N=C/c2c3ccccc3c(Cl)c3ccccc23)CC1 | -2 | -1 | 3 | 91* | 12 | -21
C=CCN1C(=O)/C(=C/c2ccc(OCC(=O)O)cc2)S/C1=N/c1nccs1 | -8 | 15 | -13 | 1 | 8 | nt
CCCCOCCCNC(=O)C[C@H]1C[C@@]2(C(=O)OC)C(=C[C@H](COCc3ccccc3)O[C@@H]2C)N(Cc2ccc3c(c2)OCO3)C1=O | -18 | nt | nt | nt | 1 | nt
Cc1ccc(/C=N/NC(=O)c2c(C)nc3ccc(Cl)cn23)cc1 | -4 | nt | nt | nt | 0 | nt
CSc1ccccc1NC(=O)COc1ccc(Cl)cc1C | -9 | -29 | -11 | 0 | 10 | nt
Cc1ccc(C)c(OCC(O)CN2CCC(CN3C(=O)c4cccc5cccc(c45)C3=O)CC2)c1 (stereo unspecified) | -11 | -1 | -1 | 100* | 10 | 92*
CC1(C)C2CCC1(CS(=O)(=O)Nc1ccc(S(=O)(=O)NC3CCCCC3)cc1)C(=O)C2 (stereo unspecified) | 1 | -2 | 12 | 0 | 7 | nt
CCOC(=O)c1cccc(NC(=O)CSc2nc3cccnc3n2C)c1 | 45 | -1 | -3 | 73* | 19 | 29*
O=[N+]([O-])c1ccc(N2CCN(Cc3ccccc3)CC2)c2c1no[n+]2[O-] | 63* | 15 | nt | 98* | 13 | 12
O=C1Nc2cc(C(=O)NCCCN3CCCC3)ccc2S/C1=C\c1ccccc1 | 4 | 5 | 1 | 8 | 2 | nt
CCOc1ccc(NC(=O)Nc2cccc(C(=O)O)c2)cc1 | -2 | 1 | -9 | -2 | 2 | nt
CCN(C(=O)c1ccc(C(C)(C)C)cc1)c1nnc(Cn2nnc3ccccc32)s1 | 42 | -6 | 8 | 105* | 9 | 92*
O=C(Nc1ccc(Br)c(C(F)(F)F)c1)c1ccccc1 | 5 | -6 | -3 | 100* | 4 | 89*
COc1cccc(C(=O)Nc2nnc(S(=O)(=O)N(C)Cc3ccc(F)cc3)s2)c1 | -15 | 7 | 7 | 56* | 0 | 80*
Cc1cc(OCC(=O)Nc2ccncc2)c(C)cc1Br | -2 | 0 | 19 | 98* | 16 | 84*
Cc1ccc2nc(N(CCN(C)C)C(=O)/C=C/c3cccs3)sc2c1 | 0 | -8 | 2 | 99* | 15 | -17 | MPTP swell DR=7.5*;MPTP counter DR=>80
O=C(N/N=C\c1cc(Br)ccc1O)c1ccc(S(=O)(=O)N2CCCCC2)cc1 | -4 | 2 | -13 | 66* | 7 | 53*
